Data published in ChEMBL document CHEMBL4477194, “Royal Jelly Constituents Increase the Expression of Extracellular Superoxide Dismutase through Histone Acetylation in Monocytic THP-1 Cells” (J Nat Prod, 2016).
Active and inactive are the calls of the source. The rule behind the calls is not given here.

Columns and labels:
[1] = molecular target: Histone deacetylase 1 (Homo sapiens) (UniProt Q13547); test: Inhibition of HDAC1 in human THP1 cells assessed as increase in histone H4 acetylation level at 1 mM after 12 hrs by Western blot analysis relative to control; type: cell-based
Procedure, shortened: (§1)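 After 12 h treatment, THP-1 whole-cell extracts (20 μg protein) were run on 12% SDS-PAGE and transferred to PVDF. Membranes were blocked with 1% BSA in PBS and probed with anti-acetyl histone H3 or H4 primary antibodies (1:1000), then a biotin-conjugated secondary antibody (1:1000). Histone loading was checked by Coomassie staining.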

[2] = species on record: Homo sapiens; test: Upregulation of HDAC1 inhibition/ERK signalling activation-mediated extracellular SOD protein expression in human THP1 cells at 1 mM after 24 hrs by ELISA; type: cell-based
Procedure, shortened: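 EC-SOD protein content was measured by ELISA in THP-1 cells after 24 h treatment, with cells collected in PBS. Cells were cultured in RPMI 1640 with 10% heat-inactivated FCS at 37 °C and 5% CO2. Values are mean ± SD of three independent experiments, compared against untreated cells.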

[3] = species on record: Homo sapiens; test: Upregulation of HDAC1 inhibition/ERK signalling activation-mediated extracellular SOD mRNA expression in human THP1 cells at 1 mM after 24 hrs by RT-PCR method; type: cell-based
Procedure, shortened: (§2)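 THP-1 cells (RPMI 1640, 10% heat-inactivated FCS, 37 °C, 5% CO2) were seeded at 2.0 × 10^6 cells/dish and treated for 24 h. Cells were washed with cold PBS and lysed in TRIzol, then analysed by real-time RT-PCR normalized to 18S rRNA. Values are mean ± SD of three independent experiments, with ANOVA and Bonferroni tests.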

[4] = molecular target: Histone deacetylase 1 (Homo sapiens) (UniProt Q13547); test: Inhibition of HDAC1 in human THP1 cells assessed as increase in histone H3 acetylation level at 1 mM after 12 hrs by Western blot analysis relative to control; type: cell-based; procedure, shortened: as §1
[5] = tested on: THP-1; test: Upregulation of Mn SOD mRNA expression in human THP1 cells at 1 mM after 24 hrs by RT-PCR method; type: functional, cell-based; procedure, shortened: as §2
[6] = tested on: THP-1; test: Effect on Cu/Zn SOD mRNA expression in human THP1 cells at 1 mM after 24 hrs by RT-PCR method; type: functional, cell-based; procedure, shortened: as §2
[7] = molecular target: Histone deacetylase (Homo sapiens) (UniProt Q13547+O15379+Q9UBN7+Q92769+Q9UQL6+Q8WUI4+Q9BY41+Q96DB2+P56524+Q9UKV0+Q969S8); test: Inhibition of HDAC activity in human THP1 cells at 1 mM preincubated for 1 hr followed by substrate addition measured after 2 hrs by fluorescence assay relative to control; type: cell-based
Procedure, shortened: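 This is a cell-based HDAC assay. THP-1 cells at 5.0 × 10^4 cells/well were treated for 1 h, then HDAC substrate was added for 2 h at 37 °C. Lysis/developer solution followed for 15 min at 37 °C. Fluorescence was read at ex 365 nm / em 410–460 nm and compared with untreated cells; mean ± SD, n = 3 independent experiments.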

[8] = molecular target: Histone deacetylase 1 (Homo sapiens) (UniProt Q13547); test: Inhibition of recombinant HDAC1 catalytic domain (unknown origin) using HDAC substrate at 1 mM preincubated for 1 hr followed by substrate addition measured after 30 mins by fluorescence assay relative to control
Procedure, shortened: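 Recombinant HDAC1 was mixed with compound in assay buffer, and the reaction was started with HDAC substrate for 30 min at 37 °C in the dark. Developer was then added for 15 min at room temperature. Fluorescence was read at ex 365 nm / em 410–460 nm and compared with untreated control; mean ± SD of three independent experiments.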

[9] = tested on: THP-1; test: Effect on HDAC8 mRNA expression in human THP1 cells at 1 mM after 24 hrs by RT-PCR method; type: functional, cell-based
Procedure, shortened: (§3)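 THP-1 cells in RPMI 1640 with 10% heat-inactivated FCS, 37 °C, 5% CO2. Seeded 2.0 × 10^6 cells per 3.5 cm dish and treated 24 h, at 1 mM for the 1 mM lines and 100 μM for the 100 μM lines. RNA extracted in TRIzol, then real-time RT-PCR normalized to 18S rRNA. Means ± SD of three independent experiments; ANOVA with Bonferroni post hoc.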

[10] = molecular target: Histone deacetylase 1 (Homo sapiens) (UniProt Q13547); test: Upregulation of HDAC1 inhibition-mediated histone H3 acetylation-induced extracellular SOD expression in human THP1 cells at 1 mM after 12 hrs by chromatin immunoprecipitation method; type: cell-based
Procedure, shortened: (§4)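 THP-1 cells (5 × 10^6) treated 12 h, at 1 mM or 100 μM per line. Cross-linked with formaldehyde 5 min at room temperature and chromatin sonicated to 150–800 bp. Immunoprecipitated overnight on protein G beads and washed in RIPA I/II and TE. Eluted with RNase A and proteinase K. EC-SOD promoter binding expressed as % of input.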

[11] = tested on: THP-1; test: Effect on HDAC9 mRNA expression in human THP1 cells at 1 mM after 24 hrs by RT-PCR method; type: functional, cell-based; procedure, shortened: as §3
[12] = tested on: THP-1; test: Effect on HDAC1 mRNA expression in human THP1 cells at 1 mM after 24 hrs by RT-PCR method; type: functional, cell-based; procedure, shortened: as §3
[13] = tested on: THP-1; test: Effect on HDAC2 mRNA expression in human THP1 cells at 1 mM after 24 hrs by RT-PCR method; type: functional, cell-based; procedure, shortened: as §3
[14] = tested on: THP-1; test: Effect on HDAC6 mRNA expression in human THP1 cells at 1 mM after 24 hrs by RT-PCR method; type: functional, cell-based; procedure, shortened: as §3
[15] = tested on: THP-1; test: Effect on HDAC4 mRNA expression in human THP1 cells at 1 mM after 24 hrs by RT-PCR method; type: functional, cell-based; procedure, shortened: as §3
[16] = tested on: THP-1; test: Effect on HDAC7 mRNA expression in human THP1 cells at 1 mM after 24 hrs by RT-PCR method; type: functional, cell-based; procedure, shortened: as §3
[17] = tested on: THP-1; test: Effect on HDAC10 mRNA expression in human THP1 cells at 1 mM after 24 hrs by RT-PCR method; type: functional, cell-based; procedure, shortened: as §3
[18] = tested on: THP-1; test: Effect on HDAC5 mRNA expression in human THP1 cells at 1 mM after 24 hrs by RT-PCR method; type: functional, cell-based; procedure, shortened: as §3
[19] = molecular target: Histone deacetylase 1 (Homo sapiens) (UniProt Q13547); test: Upregulation of HDAC1 inhibition-mediated histone H4 acetylation-induced extracellular SOD expression in human THP1 cells at 1 mM after 12 hrs by chromatin immunoprecipitation method; type: cell-based; procedure, shortened: as §4
[20] = tested on: THP-1; test: Effect on HDAC3 mRNA expression in human THP1 cells at 1 mM after 24 hrs by RT-PCR method; type: functional, cell-based; procedure, shortened: as §3

Histone deacetylase 1 (Homo sapiens), sequence (Q13547 whole entry, the tested form may be a part): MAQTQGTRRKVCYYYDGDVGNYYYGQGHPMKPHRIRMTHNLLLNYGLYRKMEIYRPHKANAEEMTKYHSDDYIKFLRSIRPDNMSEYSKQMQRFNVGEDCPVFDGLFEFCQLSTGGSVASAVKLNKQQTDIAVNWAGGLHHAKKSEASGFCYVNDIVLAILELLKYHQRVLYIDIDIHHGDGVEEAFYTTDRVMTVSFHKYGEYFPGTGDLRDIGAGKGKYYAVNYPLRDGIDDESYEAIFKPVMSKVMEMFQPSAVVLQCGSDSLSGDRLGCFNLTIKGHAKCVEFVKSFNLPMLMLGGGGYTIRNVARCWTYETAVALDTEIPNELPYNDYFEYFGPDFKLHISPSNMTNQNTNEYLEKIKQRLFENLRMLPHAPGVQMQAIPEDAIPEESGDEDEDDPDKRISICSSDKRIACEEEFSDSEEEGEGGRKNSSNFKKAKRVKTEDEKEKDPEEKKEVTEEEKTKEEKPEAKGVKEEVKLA

fold change (FC) [1]	fold change (FC) [4]	inhibition [7]	inhibition [8] [%]	Activity [10]	Activity [19]	Structure (SMILES)	Activity [2]	Activity [3]	Activity [5]	Activity [6]	Activity [9]	Activity [11]	Activity [12]	Activity [13]	Activity [14]	Activity [15]	Activity [16]	Activity [17]	Activity [18]	Activity [20]
2.47	1.29	Active	50	–	–	O=C(O)/C=C\CCCCCCCO	Active	Active	Active	inactive	–	–	–	–	–	–	–	–	–	–
2.24	1.24	20%	50	inactive	Active	O=C(O)CCCCCCCCC(=O)O	Active	Active	Active	inactive	inactive	inactive	inactive	inactive	inactive	inactive	inactive	inactive	inactive	inactive
